Experimental data reported in article PMC7610571 (Nature chemical biology, 2020).

Columns and labels:
NUDT15 [1] = target: T1, NUDT15 (Homo sapiens, UniProt Q9NV35); test: Differential scanning fluorimetry; assay type: binding; settings: over the DMSO control, dose-dependent
T1 sequence (Q9NV35 1-164): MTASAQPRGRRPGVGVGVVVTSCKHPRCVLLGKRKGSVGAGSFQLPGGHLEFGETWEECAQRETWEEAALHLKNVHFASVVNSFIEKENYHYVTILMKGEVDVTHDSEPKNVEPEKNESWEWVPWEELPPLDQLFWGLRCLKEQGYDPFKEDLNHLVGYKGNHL

NB4 and HL-60 cells = test: Thiopurine/TH1760 dose-matrix, resazurin viability; assay type: cell-based, human; settings: combined with 6-TG or 6-MP, dose-dependent
Outline: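 NB4 and HL-60 cells treated with a dose matrix of 6-TG or 6-MP combined with test compound (pre-treatment 3 h). Resazurin read-out four days after treatment (544/590 nm), viability normalised to DMSO controls. Relative viabilities used for EC50 fitting and SynergyFinder synergy scores. Knockdown matrix in NB4 shRNA lines: 96 h, n=2.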

[2] = system: BJ-RAS cells versus BJ-hTERT cells; test: Resazurin viability assay, isogenic fibroblasts; assay type: cell-based, human
NB4 cells = test: Alkaline comet assay; assay type: cell-based, human; settings: NB4, 10 μM TH1760 + 6-TG, 48 h
NUDT15 [3] = target: T1, NUDT15; test: PPiLight inorganic pyrophosphate assay, 6-thio-dGTPase activity; assay type: biochemical
Outline: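 6-thio-dGTPase activity of 10 nM NUDT15 in 100 mM Tris acetate pH 7.5, 40 mM NaCl, 100 mM Mg acetate, 1 mM DTT, with 2.5 μM 6-thio-dGTP. Test-compound dilution series ran 13.3 μM–75 pM or 15 μM–2.2 nM, depending on compound. Shaken 30 min at 22 °C; formed PPi detected by PPiLight luminescence.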

NUDT15 [4] = target: T1, NUDT15; test: Enzyme-coupled malachite green; assay type: biochemical; settings: MG assay
Outline: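 Excess E. coli pyrophosphatase (0.4 U/mL) added for 20 min, then malachite green for 15 min; A630 read. Buffer-only wells served as the full-inhibition control. Two experiments, each in duplicate.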

NUDT15 [5] = settings: read-out: Km of NUDT15 for 6-thio-dGTP; cited from earlier work

| Structure (SMILES) | increase of NUDT15 melting temperature (NUDT15 [1]) [°C] | reduction of thiopurine EC50 values (NB4 and HL-60 cells) | sensitization to 6-TG, tumorigenic versus non-transformed cells [2] | 6-TG-induced DNA damage (comet tail moment) (NB4 cells) | potency improvement as compared to TH884 (NUDT15 [3]) | improvement of potency compared to hit compound TH884 (NUDT15 [4]) | Km (NUDT15 [5]) [µM] |
| --- | --- | --- | --- | --- | --- | --- | --- |
| O=C(c1ccc2[nH]ccc2c1)N1CCN(S(=O)(=O)c2ccc3[nH]c(=O)oc3c2)CC1 [Compound 18] | > 10 | ~ 10 fold | preferentially sensitized BJ-RAS cells to 6-TG versus their non-transformed counterpart BJ-hTERT cells | potentiated 6-TG-induced DNA damage in NB4 cells | over 200 fold | more than 200 fold |  |
| Nc1nc2c(ncn2[C@H]2C[C@H](O)[C@@H](COP(=O)(O)OP(=O)(O)OP(=O)(O)O)O2)c(=S)[nH]1 [Compound 6-thio-dGTP, 6-thio-dGTP] |  |  |  |  |  |  | 2 |
